Experimental data from ChEMBL document CHEMBL4346667 (Eur J Med Chem, 2019).
Activity calls are given as the source filed them. No cut-off for these calls is given here.

Columns and labels:
A549 = assay: Antiproliferative activity against human A549 cells assessed as reduction in cell viability after 48 hrs by MTT assay; type: functional, cell-based; conditions: A549, 48 h
Method in brief: (§1)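 Cells grown at 37 °C, 5% CO2; HeLa, HepG2, H8, HL7702 in RPMI 1640 + 10% fetal calf serum, others in high-glucose DMEM + 10% fetal calf serum. Log-phase cells seeded at 4000-12000/well by doubling time. Attached cells were given 10-fold dilutions, 100 µM to 10 nM (DMSO 0.1% v/v), for 48 h. MTT (2 mg/mL) 4 h, formazan in DMSO, A492. IC50 from triplicate means.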

HepG2 = assay: Antiproliferative activity against human HepG2 cells assessed as reduction in cell viability after 48 hrs by MTT assay; type: functional, cell-based; conditions: HepG2, 48 h; method in brief: as §1
HeLa = assay: Antiproliferative activity against human HeLa cells assessed as reduction in cell viability after 48 hrs by MTT assay; type: functional, cell-based; method in brief: as §1
L02 = assay: Antiproliferative activity against human HL7702 cells assessed as reduction in cell viability after 48 hrs by MTT assay; type: functional, cell-based; conditions: L02, 48 h; method in brief: as §1
MCF7 = assay: Antiproliferative activity against human MCF7 cells assessed as reduction in cell viability after 48 hrs by MTT assay; type: functional, cell-based; conditions: MCF7, 48 h; method in brief: as §1
[1] = Binding affinity to alpha/beta tubulin complex (unknown origin); set-up: species or system Homo sapiens
Method in brief: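 SPR assay: tubulin immobilized up to 800 mDeg (response units). Ligands were diluted two-fold from 80 µM to 2.5 µM in PBS with 0.5% (v/v) DMSO and injected at 60 µL/min for 300 s. Running buffer was PBS with 0.5% DMSO, at 25°C.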

MRC5 = assay: Antiproliferative activity against human MRC5 cells assessed as reduction in cell viability after 48 hrs by MTT assay; type: functional, cell-based; conditions: MRC5, 48 h; method in brief: as §1
[2] = Antiproliferative activity against human H8 cells assessed as reduction in cell viability after 48 hrs by MTT assay; type: functional, cell-based; method in brief: as §1
HMEC = assay: Antiproliferative activity against human HMEC cells assessed as reduction in cell viability after 48 hrs by MTT assay; type: functional, cell-based; method in brief: as §1
Tubulin (Homo sapiens) = Tubulin (Homo sapiens) (UniProt P68371+Q9H4B7+P0DPH7+P68366+Q13509+Q71U36+P04350+Q3ZCM7+P07437+P68363+Q9BQE3+Q6PEY2+Q13885+Q9BVA1+Q9BUF5); assay: Inhibition of tubulin polymerization in human HeLa cells assessed as contracted and rounded cells with disordered abnormal spindles and chromosomal misalignment at 500 nM after 24 hrs by immunofluorescence based confocal microscopy; type: cell-based
Method in brief: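 HeLa cells on glass coverslips were treated for 24 h at 25, 250 or 500 nM. They were fixed in 4% paraformaldehyde for 1 h and permeabilised with 0.2% Triton X-100 for 20 min. Cells were imaged by fluorescence and confocal microscopy.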

| SMILES | IC50 (A549) | IC50 (HepG2) | IC50 (HeLa) | IC50 (L02) | IC50 (MCF7) | Ki [1] | IC50 (MRC5) | IC50 [2] | IC50 (HMEC) | inhibition (Tubulin (Homo sapiens)) |
| --- | --- | --- | --- | --- | --- | --- | --- | --- | --- | --- |
| COc1cc([C@@H]2c3cc4c(cc3[C@@H](Nc3ccc5[nH]ccc5c3)[C@H]3COC(=O)[C@H]23)OCO4)cc(OC)c1OC | 0.5 µM | 0.9 µM | 0.9 µM | 43.3 µM | 0.4 µM | 0.1 µM | 51.3 µM | 29.2 µM | 55.2 µM |  |
| COc1cc([C@@H]2c3cc4c(cc3[C@H](O)[C@H]3COC(=O)[C@H]23)OCO4)cc(OC)c1OC [PODOFILOX] | 2.6 µM | 2.4 µM | 6.9 µM | 5 µM | 2.4 µM | 0.27 µM | 10.6 µM | 8.4 µM | 5.6 µM | Active |
| COc1cc([C@@H]2c3cc4c(cc3[C@@H](Nc3ccc5cn[nH]c5c3)[C@H]3COC(=O)[C@H]23)OCO4)cc(OC)c1OC | 1 µM | 1.9 µM | 0.8 µM | 38.4 µM | 0.8 µM | 0.03 µM | 53.6 µM | 65.5 µM | 52.5 µM |  |
| COc1cc([C@@H]2c3cc4c(cc3[C@@H](Nc3cccc5cn[nH]c35)[C@H]3COC(=O)[C@H]23)OCO4)cc(OC)c1OC | 5.4 µM | 6.3 µM | 2.5 µM | 29.4 µM | 2.7 µM | 0.12 µM | 35.5 µM | 19.5 µM | 43.3 µM |  |
| COc1cc([C@@H]2c3cc4c(cc3[C@@H](Nc3ccc5ncccc5c3)[C@H]3COC(=O)[C@H]23)OCO4)cc(OC)c1OC | 0.3 µM | 0.8 µM | 0.7 µM | 64.3 µM | 0.6 µM | 0.11 µM | 22.5 µM | 80.2 µM | 89.2 µM |  |
| COc1cc([C@@H]2c3cc4c(cc3[C@@H](Nc3cccc5ncccc35)[C@H]3COC(=O)[C@H]23)OCO4)cc(OC)c1OC | > 100 µM | > 100 µM | > 100 µM | 89.8 µM | > 100 µM | 0.06 µM | 70.8 µM | 94.2 µM | 79.8 µM |  |
| COc1cc([C@@H]2c3cc4c(cc3[C@@H](Nc3cccc5cccnc35)[C@H]3COC(=O)[C@H]23)OCO4)cc(OC)c1OC | 1.2 µM | 4.6 µM | 2.7 µM | 37 µM | 1 µM | 0.19 µM | 49.1 µM | 89.6 µM | 39.2 µM |  |
| COc1cc2c(c(OC)c1OC)-c1ccc(OC)c(=O)cc1[C@@H](NC(C)=O)CC2 [COLCHICINE] | 9.7 µM | 5.8 µM | 10.2 µM | 9.2 µM | 14.3 µM | 0.11 µM | 6.2 µM | 6.1 µM | 8.1 µM |  |
| COc1cc([C@@H]2c3cc4c(cc3[C@@H](Nc3cccc5cc[nH]c35)[C@H]3COC(=O)[C@H]23)OCO4)cc(OC)c1OC | 2.2 µM | 2.5 µM | 3.8 µM | 30.5 µM | 4.8 µM | 0.05 µM | 38.5 µM | 19.4 µM | 45.5 µM |  |
| COc1cc([C@@H]2c3cc4c(cc3[C@@H](Nc3cccc5[nH]ncc35)[C@H]3COC(=O)[C@H]23)OCO4)cc(OC)c1OC | 2.6 µM | 1.2 µM | 1.8 µM | 41.4 µM | 3 µM | 0.02 µM | 45.6 µM | 25.6 µM | 60.5 µM |  |
| COc1cc([C@@H]2c3cc4c(cc3[C@@H](Nc3ccc5cccnc5c3)[C@H]3COC(=O)[C@H]23)OCO4)cc(OC)c1OC | 2.3 µM | 4.1 µM | 3.1 µM | 16.3 µM | 1.4 µM | 0.12 µM | 25.6 µM | 9.4 µM | 73.5 µM |  |
| COc1cc([C@@H]2c3cc4c(cc3[C@@H](Nc3cccc5[nH]ccc35)[C@H]3COC(=O)[C@H]23)OCO4)cc(OC)c1OC | 2.4 µM | 1.8 µM | 2.1 µM | 33.6 µM | 1.3 µM | 0.1 µM | 32.4 µM | 29.2 µM | 64.2 µM |  |
| COC(=O)Nc1nc2cc(C(=O)c3cccs3)ccc2[nH]1 [NOCODAZOLE] | 0.2 µM | 0.4 µM | 0.3 µM | 13.5 µM | 0.2 µM |  | 15.3 µM | 18 µM | 11.5 µM | Active |
